Assay outcomes as filed in PubChem BioAssay.
Rev-erbA mod: modulators of Rev-erb alpha DNA binding, primary screen, biochemical, FITC-DNA, fluorescence polarization, uHTS; Nuclear receptor subfamily 1 group D member 1 (Homo sapiens), P20393; Rev-erbα–FITC-DNA binding, 90 min; activity, % at 10 µM; 0.79% of 370,000 active; AID 1259318, 2017;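 active = activity above about 14%, limit read from the data; passing the limit was not always enough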;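 note: 0% = DMSO wells with 35 nM protein and 100% = DMSO wells with 750 nM protein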
NR2E3 ag-1: inhibitors of NR2E3-RetCOR corepressor binding, primary screen, NR2E3 agonist project, biochemical, TR-FRET, GST-NR2E3, biotin-RetCOR; Photoreceptor-specific nuclear receptor (Homo sapiens), Q9Y5X4; 1536-well; inhibition of corepressor binding, % at 4.78 µM; 0.12% of 320,000 active; AID 2300, 2010;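 active = percent inhibition above the cutoff of mean plus 3 SD of all tested compounds, set per screening campaign, cut at about 20% in these data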;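 note: 0% = DMSO wells and 100% = biotin wells as full block of FRET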
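Format: 1536-well format; test system: GST-NR2E3 and biotin-RetCOR proteins; read-out basis: percent inhibition of TR-FRET ratio; timing: 5 h incubation at 4 °C; detection: time-resolved FRET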
PG9 Ab binder: binders of HIV-1 gp120 antibody PG9, primary screen, biochemical, TR-FRET; TR-FRET gp120-PG9 antibody binding; inhibition, % at 6.7 µM; 0.43% of 360,000 active; AID 624416, 2012; in the data active = inhibition above about 8.5%
NR2E3 ag-2: NR2E3 agonists in two-hybrid cells, primary screen, cell-based, luminescence, CHO-S, Gal4-NCOR/VP16-NR2E3 | Photoreceptor-specific nuclear receptor (Homo sapiens), Q9Y5X4 | luciferase | inhibition of corepressor binding, % at 3.98 µM | 0.35% of 360,000 active | AID 602229, 2012;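 active = inhibition above the mean of all tested compounds plus 3 SD, cut at about 70% in these data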;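 note: 0% = DMSO with NR2E3 transfected cells and 100% = cells lacking NR2E3 construct; higher means lower luciferase signal from less NR2E3 corepressor binding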
Rev-erbA confirm: modulators of Rev-erb alpha DNA binding, confirmation, biochemical, FITC-DNA, fluorescence polarization, single point; shares compounds with Rev-erbA mod; 90 min; activation, % at 25 µM; 61% of 3,000 active; AID 1259319, 2017;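 active = activation at or above a set limit, or at least 3 SD above the negative control mean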;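 note: 0% = 35 nM protein with DMSO and 100% = 750 nM protein high control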
RORg DNA counter: modulation of RORgamma DNA binding, dose response, counter-screen for Rev-erb alpha modulator project, biochemical, fluorescence polarization, FITC-DNA | shares compounds with Rev-erbA mod | AID 1259320, 2017 | IC50, µM | purified RORgamma protein-FITC-DNA binding | 8% of 910 active;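 active = Compounds whose fitted half-maximal concentration for disrupting protein-DNA binding is below 10 micromolar; the record names Rev-erb in its text, so the target is in doubt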
* = called active by the depositor. Only some compounds are listed: those with a hit (about 1.5% of all), similar ones and a draw of the others.

Results for CC(=O)Nc1ccc(S(=O)(=O)Nc2ccn(Cc3ccccc3Cl)n2)cc1 ?
Rev-erbA mod: 15*; PG9 Ab binder: -2; NR2E3 ag-2: -7; Rev-erbA confirm: -3

What do the screens show for `O=C(Cn1c(=O)n(CC2CCCO2)c(=O)c2ccccc21)c1ccc(Cl)c(Cl)c1` (stereo not given)?
Rev-erbA mod: 27*; NR2E3 ag-1: -3; PG9 Ab binder: 5; NR2E3 ag-2: -30; Rev-erbA confirm: 24*

What do the screens show for `Cc1ccc(N2C(=O)c3cccc4c(N)ccc(c34)C2=O)c2cccnc12`?
Rev-erbA mod: 126*; NR2E3 ag-1: -1; PG9 Ab binder: -1; NR2E3 ag-2: -23; Rev-erbA confirm: 131*

What do the screens show for `CCCCCCNC(=O)OC12CN(C(=O)OC(C)C)N(C(=O)OC(C)C)CC1(O)CN(S(=O)(=O)c1ccc(C)cc1)C2` (stereo not given)?
Rev-erbA mod: 15*; PG9 Ab binder: 0; NR2E3 ag-2: 26; Rev-erbA confirm: 0

What do the screens show for `O=c1c2ccccc2nc2sc(Nc3cccc(Cl)c3)nn12`?
Rev-erbA mod: 127*; NR2E3 ag-1: 1; PG9 Ab binder: 7; NR2E3 ag-2: -28; Rev-erbA confirm: 88*; RORg DNA counter: >40

How did CCOC(=O)C1=C[C@@H](CC)N(S(=O)(=O)c2ccc(C)cc2)[C@H]1c1cccc(Cl)c1 do in these assays?
Rev-erbA mod: -2; PG9 Ab binder: -1; NR2E3 ag-2: -4

Results for CN(C)/C=N/C1=C(C#N)C(c2cccs2)c2ccc3ccccc3c2O1 (stereo not given) ?
Rev-erbA mod: 173*; PG9 Ab binder: -1; NR2E3 ag-2: -137; Rev-erbA confirm: 117*; RORg DNA counter: >40

What do the screens show for `Cc1cc(C)cc(C(=O)NCC(=O)OC(C)C(=O)N(C)c2ccccc2)c1` (stereo not given)?
Rev-erbA mod: -4; NR2E3 ag-1: 0; PG9 Ab binder: 1; NR2E3 ag-2: -7

Results for COc1ccc(NC(=O)CSc2nc(N)c(C#N)cc2C#N)cc1 ?
Rev-erbA mod: 61*; NR2E3 ag-1: 5; PG9 Ab binder: 2; NR2E3 ag-2: 6; Rev-erbA confirm: 65*; RORg DNA counter: >40

How did CCN(CC)C(=O)CSc1nc2cc3c(cc2c(=O)n1Cc1ccc(OC)cc1)OCO3 do in these assays?
Rev-erbA mod: 31*; NR2E3 ag-1: 4; PG9 Ab binder: 0; NR2E3 ag-2: -12; Rev-erbA confirm: 38*; RORg DNA counter: inactive

How did Cc1ccc(S(=O)(=O)N2[C@@H](c3ccc(C(C)(C)C)cc3)C(C(=O)O)=CC[C@H]2c2ccc(C(C)C)cc2)cc1 do in these assays?
Rev-erbA mod: -29; PG9 Ab binder: 1; NR2E3 ag-2: -4

What do the screens show for `CC(C)N(Cc1cn(Cc2ccccc2)nn1)S(=O)(=O)c1ccc(F)cc1Br`?
Rev-erbA mod: 0

How did O=C(CCN1CCC(c2cccs2)=N1)c1cccs1 do in these assays?
Rev-erbA mod: 1; NR2E3 ag-1: -3; PG9 Ab binder: 0; NR2E3 ag-2: -46

How did O=C(CNc1cccc(S(=O)(=O)N2CCCCC2)c1)Nc1ccc(C(F)(F)F)cc1 do in these assays?
Rev-erbA mod: 7; PG9 Ab binder: -1; NR2E3 ag-2: 38

How did Cc1ccc2c(c1)-c1c(cnn1CC(=O)NCCc1ccc(O)cc1)CO2 do in these assays?
Rev-erbA mod: -10

Results for COc1ccc(S[C@]2(C(=O)N3CCOCC3)CC(=O)N(c3ccc(OC)cc3)[C@@H]2c2ccc(OC)cc2)cc1 ?
Rev-erbA mod: 6

What do the screens show for `Cc1ccc2nc(NC(=O)CSc3ncnc4c3oc3ccccc34)sc2c1`?
Rev-erbA mod: 9; PG9 Ab binder: -6; NR2E3 ag-2: 0
